The values that follow come from ChEMBL document CHEMBL3616414, “Macrocyclic Envelope Glycoprotein Antagonists that Irreversibly Inactivate HIV-1 before Host Cell Encounter” (J Med Chem, 2015).

As a reminder, the IC50 is the point on the concentration scale where inhibition reaches its midpoint. Low values mean greater potency in that assay, high ones weaker potency in that assay.

Series [1] in a line: Inhibition of HIV1 gp120 binding to CD4 by SPR competition binding assay. Also noted: species or system Human immunodeficiency virus 1.
Series [2] can be described thus: Inhibition of HIV1 gp120 binding to 17b antibody by SPR competition binding assay. Further details: species or system Human immunodeficiency virus 1. For orientation: Surface plasmon resonance follows binding to a sensor surface in real time, without labels.
Series [3] in a line: Stability assessed as trypsin (unknown origin)-mediated compound degradation incubated for 5 hrs at 37 degC by HPLC and ESI-MS method. As to conditions: human. The series is classed as ADME. The method in brief: (§1)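 Each peptide was incubated on its own with a single protease (trypsin or chymotrypsin) at 37 °C. Digestion was tracked by HPLC and ESI-MS for remaining intact peptide. For chymotrypsin, samples were taken after 30 min, and the cyclic peptide was also checked after 20 h and 40 h.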

Series [4] in a line: Stability assessed as chymotrypsin (unknown origin)-mediated compound degradation incubated for 5 hrs at 37 degC by HPLC and ESI-MS method. The series is classed as ADME. As to conditions: human. The gist of the method: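 Each peptide incubated on its own with chymotrypsin at 37 °C. Digestion followed over time by HPLC, with ESI-MS used to check the intact peptide and its fragments. Extended sampling at 20 h and 40 h was also done.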

The nature of series [5]: Stability assessed as chymotrypsin (unknown origin)-mediated compound degradation incubated for 30 mins at 37 degC by HPLC and ESI-MS method. The series is classed as ADME. As to conditions: human, 0.5 h. The gist of the method: as §1
Series [6] is described as follows: Stability assessed as chymotrypsin (unknown origin)-mediated compound degradation incubated for 20 hrs at 37 degC by HPLC and ESI-MS method. The series is classed as ADME. Particulars: human. The method in brief:
as §1

The nature of series [7]: Stability assessed as chymotrypsin (unknown origin)-mediated compound degradation incubated for 40 hrs at 37 degC by HPLC and ESI-MS method. Format: ADME. As to conditions: human. The method in brief:
as §1

Some results are limits rather than exact numbers.

Regarding `CC[C@@H](C)[C@H]1NC(=O)[C@@H](CC(N)=O)NC(=O)[C@@H](N)CC(=O)NCCC[C@H](C(N)=O)NC(=O)[C@@H](Cc2c[nH]c3ccccc23)NC(=O)[C@H]2C[C@@H](n3cc(CCc4ccccc4)nn3)CN2C1=O`, the results for the half-maximal inhibitory concentration (IC50) in series [1] and in series [2] were 5700 nM and 3900 nM, respectively.
The matching figures for `CC[C@@H](C)[C@@H](N)C(=O)N[C@H]1CCC(=O)NCCCC[C@H](C(N)=O)NC(=O)[C@@H](Cc2c[nH]c3ccccc23)NC(=O)[C@H]2C[C@@H](n3cc(CCc4ccccc4)nn3)CN2C(=O)[C@@H]([C@H](C)CC)NC(=O)[C@@H](CC(N)=O)NC1=O`: 138 nM and 269 nM.
The corresponding values for `CC[C@@H](C)[C@H]1NC(=O)[C@@H](CC(N)=O)NC(=O)[C@@H](N)CCC(=O)NCC[C@H](C(N)=O)NC(=O)[C@@H](Cc2c[nH]c3ccccc23)NC(=O)[C@H]2C[C@@H](n3cc(CCc4ccccc4)nn3)CN2C1=O` are above 20000 nM and above 20000 nM.
For the compound `CC[C@@H](C)[C@H]1NC(=O)[C@@H](CC(N)=O)NC(=O)[C@@H](N)CCC(=O)NCCCC[C@H](C(N)=O)NC(=O)[C@@H](Cc2c[nH]c3ccccc23)NC(=O)[C@H]2C[C@@H](n3cc(CCc4ccccc4)nn3)CN2C1=O`, the IC50 in series [1] and in series [2] was above 40000 nM each time.
In the case of `CC[C@@H](C)[C@H]1NC(=O)[C@@H](CC(N)=O)NC(=O)[C@@H](N)CC(=O)NCC[C@H](C(N)=O)NC(=O)[C@@H](Cc2c[nH]c3ccccc23)NC(=O)[C@H]2C[C@@H](n3cc(CCc4ccccc4)nn3)CN2C1=O`, the IC50 in series [1] came out at 500 nM; in series [2], 400 nM.
`CC[C@@H](C)[C@H]1NC(=O)[C@@H](CC(N)=O)NC(=O)[C@@H](N)CC(=O)NCCCC[C@H](C(N)=O)NC(=O)[C@@H](Cc2c[nH]c3ccccc23)NC(=O)[C@H]2C[C@@H](n3cc(CCc4ccccc4)nn3)CN2C1=O`: the IC50 came out at 85 nM in series [1] and 96 nM in series [2]. Also, the Stability result in series [3] (5 h), in series [4], in series [5], in series [6] and in series [7] was “Stable” in each case.
Regarding `CC[C@@H](C)[C@@H](NC(=O)[C@@H](CC(N)=O)NC(=O)[C@@H](N)CC(=O)O)C(=O)N1C[C@H](n2cc(CCc3ccccc3)nn2)C[C@@H]1C(=O)N[C@H](Cc1c[nH]c2ccccc12)C(=O)N[C@H](CCCCN)C(N)=O`, the metabolised at 5 h in series [3] (trypsin, read-out: Drug degradation) was 60%. Moreover, the Drug degradation came out at 60% in series [4] and 100% in series [5].
